{"source": "ChEMBL document CHEMBL1123658", "about": "“1-(2-pyridinyl)piperazine derivatives with antianaphylactic, antibronchospastic, and mast cell stabilizing activities” (J Med Chem, 1987)", "key": {"[1]": {"test": "In vivo toxic effect was determined in mouse after intraperitoneal administration with 10% aqueous acacia gum; value ranges from 1-1.40", "assay_type": "toxicity, organism-based", "settings": "ip", "procedure,_shortened": "(§1)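 Female albino mice (20-30 g), 10 animals per dose, dosed intraperitoneally with compound in solution or suspension; compounds tested as salts unless noted. Mortality was recorded over 7 days.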"}, "Rattus norvegicus [2]": {"system": "Rattus norvegicus", "test": "Rat PCA Test(50% inhibition of spot areas)in the female albino rats after oral administration in 10% aqueous acacia gum; value ranges from 13-117", "assay_type": "functional", "settings": "read-out: ID50 (the source's name)", "procedure,_shortened": "(§2)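 Female rats (200-250 g) were passively sensitized by ventral intradermal anti-egg-albumin antiserum. This was raised in rats by intramuscular 1% egg albumin plus ip H. pertussis vaccine, with serum taken at 12 days. After 24 h, groups of 10 were dosed orally with compound or vehicle (10 mL/kg). At 60 min, iv challenge used 0.3% egg albumin with 1% Evans blue. Blued areas were measured after 30 min.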"}, "Rattus norvegicus [3]": {"system": "Rattus norvegicus", "test": "Inhibition of mast cell degranulation was assessed in female albino rats at a dose of 45 umol/kg iv", "assay_type": "functional"}, "Cavia porcellus": {"system": "Cavia porcellus", "test": "Antibronchospatic activity determined by histamine stimulated bronchospasm inhibition in guinea pigs after(i.v.) administration", "assay_type": "functional, Bronchiole", "procedure,_shortened": "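Guinea pigs, Konzett–Rössler preparation. Bronchospasm was induced with histamine. Compound was given iv (1 mL/kg) 1 min before the agonist, dissolved in saline or saline with slight excess HCl or CH3SO3H (pH 3.5–4). Three doses were tested in duplicate, chosen to give 20–90% inhibition. ID75 was read graphically from log dose–response curves.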"}, "Rattus norvegicus [4]": {"system": "Rattus norvegicus", "test": "Rat PCA Test(50% inhibition of spot areas)in the female albino rats after (ip) administration in 10% aqueous acacia gum; value ranges from 24-51", "assay_type": "functional", "settings": "read-out: ID50 (the source's name)", "procedure,_shortened": "(§3)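 Female albino rats (200–250 g) received intradermal ventral injections of rat anti-egg-albumin antiserum; donors were raised with egg albumin im plus H. pertussis ip, and serum was taken at 12 days. 24 h later, compound was given ip in 10% acacia gum (10 mL/kg), 10 rats/group. Challenge 30 min later was iv 0.3% egg albumin plus 1% Evans blue. Blued areas were measured 30 min after challenge.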"}, "[5]": {"test": "In vivo toxic effect was determined in mouse after oral administration with 10% aqueous acacia gum; value ranges from 2.50-3.50", "assay_type": "toxicity, organism-based", "procedure,_shortened": "(§4)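 Female albino mice, 20-30 g. Compound given orally as solution or suspension in 10% aqueous acacia gum, 10 animals per dose. Deaths recorded over 7 days.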"}, "[6]": {"test": "In vivo toxic effect was determined in mouse after oral administration with 10% aqueous acacia gum; value ranges from 0.68-1.24", "assay_type": "toxicity, organism-based", "procedure,_shortened": "as §4"}, "Rattus norvegicus [7]": {"system": "Rattus norvegicus", "test": "Rat PCA Test(50% inhibition of spot areas)in the female albino rats after (ip) administration in 10% aqueous acacia gum; value ranges from 114-198", "assay_type": "functional", "settings": "read-out: ID50 (the source's name)", "procedure,_shortened": "as §3"}, "[8]": {"test": "In vivo toxic effect was determined in mouse after intraperitoneal administration with 10% aqueous acacia gum; value ranges from 0.85-1.18", "assay_type": "toxicity, organism-based", "settings": "ip", "procedure,_shortened": "as §1"}, "[9]": {"test": "In vivo toxic effect was determined in mouse after oral administration with 10% aqueous acacia gum; value ranges from 0.86-1.66", "assay_type": "toxicity, organism-based", "procedure,_shortened": "as §4"}, "Rattus norvegicus [10]": {"system": "Rattus norvegicus", "test": "Rat PCA Test(50% inhibition of spot areas)in the female albino rats after (ip) administration in 10% aqueous acacia gum; value ranges from 25-150", "assay_type": "functional", "settings": "read-out: ID50 (the source's name)", "procedure,_shortened": "as §3"}, "[11]": {"test": "In vivo toxic effect was determined in mouse after intraperitoneal administration with 10% aqueous acacia gum; value ranges from 0.29-0.60", "assay_type": "toxicity, organism-based", "settings": "ip", "procedure,_shortened": "as §1"}, "[12]": {"test": "In vivo toxic effect was determined in mouse after oral administration with 10% aqueous acacia gum; value ranges from 0.84-1.62", "assay_type": "toxicity, organism-based", "procedure,_shortened": "as §4"}, "[13]": {"test": "In vivo toxic effect was determined in mouse after intraperitoneal administration with 10% aqueous acacia gum; value ranges from 0.43-0.73", "assay_type": "toxicity, organism-based", "settings": "ip", "procedure,_shortened": "as §1"}, "Rattus norvegicus [14]": {"system": "Rattus norvegicus", "test": "Rat PCA Test(50% inhibition of spot areas)in the female albino rats after (ip) administration in 10% aqueous acacia gum", "assay_type": "functional", "settings": "read-out: ID50 (the source's name)", "procedure,_shortened": "as §3"}, "Rattus norvegicus [15]": {"system": "Rattus norvegicus", "test": "Rat PCA Test(50% inhibition of spot areas)in the female albino rats after oral administration in 10% aqueous acacia gum", "assay_type": "functional", "settings": "read-out: ID50 (the source's name)", "procedure,_shortened": "as §2"}, "Rattus norvegicus [16]": {"system": "Rattus norvegicus", "test": "Rat PCA Test(50% inhibition of spot areas)in the female albino rats after (ip) administration in 10% aqueous acacia gum; value ranges from 96-124", "assay_type": "functional", "settings": "read-out: ID50 (the source's name)", "procedure,_shortened": "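Antiserum came from female rats given 1% egg albumin in 0.9% NaCl intramuscularly plus Haemophilus pertussis vaccine (2 × 10^10 organisms) intraperitoneally, and was collected 12 days later. Recipient rats (200-250 g) got it intradermally at a ventral site. After 24 h, groups of 10 received vehicle or compound ip. At 30 min they were challenged iv with 0.3% egg albumin plus 1% Evans blue. Blued skin areas were measured 30 min later.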"}, "[17]": {"test": "In vivo toxicity in mouse after oral administration with 10% aqueous acacia gum", "assay_type": "organism-based", "procedure,_shortened": "as §4"}, "Rattus norvegicus [18]": {"system": "Rattus norvegicus", "test": "Inhibition of mast cell degranulation was assessed in female albino rats at a dose of 43 umol/kg iv", "assay_type": "functional"}, "[19]": {"test": "In vivo toxic effect was determined in mouse after intraperitoneal administration with 10% aqueous acacia gum; value ranges from 5.14-9.14", "assay_type": "toxicity, organism-based", "settings": "ip", "procedure,_shortened": "as §1"}, "[20]": {"test": "In vivo toxic effect was determined in mouse after oral administration with 10% aqueous acacia gum; value ranges from 3.02-4.51", "assay_type": "toxicity, organism-based", "procedure,_shortened": "as §4"}, "[21]": {"test": "In vivo toxic effect was determined in mouse after intraperitoneal administration with 10% aqueous acacia gum; value ranges from 1.41-3.07", "assay_type": "toxicity, organism-based", "settings": "ip", "procedure,_shortened": "as §1"}, "[22]": {"test": "In vivo toxic effect was determined in mouse after intraperitoneal administration with 10% aqueous acacia gum; value ranges from 3.67-6.20", "assay_type": "toxicity, organism-based", "settings": "ip", "procedure,_shortened": "as §1"}, "Rattus norvegicus [23]": {"system": "Rattus norvegicus", "test": "Rat PCA Test(50% inhibition of spot areas)in the female albino rats after (ip) administration in 10% aqueous acacia gum; value ranges from 328-1350", "assay_type": "functional", "settings": "read-out: ID50 (the source's name)", "procedure,_shortened": "as §3"}}}
{"smiles": "CC1CN(c2ccccn2)CCN1CCC(=O)Nc1ccc(N)cc1.Cl", "note": "(configuration not stated)", "values": [{"measurement": "LD50", "setting": "[1]", "value": 1190, "unit": "µmol/kg"}, {"measurement": "ED50", "setting": "Rattus norvegicus [2]", "value": 92, "unit": "µmol/kg"}, {"measurement": "inhibition in vivo at 45 µmol/kg", "setting": "Rattus norvegicus [3]", "value": 14, "unit": "%"}, {"measurement": "ID75", "setting": "Cavia porcellus", "value": 0.59, "unit": "µM/kg"}, {"measurement": "ED50", "setting": "Rattus norvegicus [4]", "value": 35, "unit": "µmol/kg"}, {"measurement": "LD50", "setting": "[5]", "value": 2970, "unit": "µmol/kg"}]}
{"smiles": "Cl.Nc1cccc(NC(=O)CCN2CCN(c3ccccn3)CC2)c1", "values": [{"measurement": "LD50", "setting": "[6]", "value": 850, "unit": "µmol/kg"}, {"measurement": "ID75", "setting": "Cavia porcellus", "value": 0.61, "unit": "µM/kg"}, {"measurement": "ED50", "setting": "Rattus norvegicus [7]", "value": 148, "unit": "µmol/kg"}, {"measurement": "LD50", "setting": "[8]", "value": 900, "unit": "µmol/kg"}]}
{"smiles": "CC1CN(c2ccccn2)CCN1CCC(=O)Nc1ccc([N+](=O)[O-])cc1.Cl.Cl", "note": "(configuration not stated)", "values": [{"measurement": "LD50", "setting": "[9]", "value": 1200, "unit": "µmol/kg"}, {"measurement": "ED50", "setting": "Rattus norvegicus [10]", "value": 61, "unit": "µmol/kg"}, {"measurement": "LD50", "setting": "[11]", "value": 420, "unit": "µmol/kg"}]}
{"smiles": "Cl.Cl.O=C(CCN1CCN(c2ccccn2)CC1)Nc1cccc(C(F)(F)F)c1", "values": [{"measurement": "LD50", "setting": "[12]", "value": 1170, "unit": "µmol/kg"}, {"measurement": "ID75", "setting": "Cavia porcellus", "value": 0.65, "unit": "µM/kg"}, {"measurement": "LD50", "setting": "[13]", "value": 560, "unit": "µmol/kg"}, {"measurement": "ED50", "setting": "Rattus norvegicus [14]", "value": "> 55", "unit": "µmol/kg"}]}
{"smiles": "CNC(=O)Nc1ccc(NC(=O)CCN2CCN(c3ccccn3)CC2)cc1.Cl.Cl", "values": [{"measurement": "ID75", "setting": "Cavia porcellus", "value": 0.29, "unit": "µM/kg"}, {"measurement": "ED50", "setting": "Rattus norvegicus [15]", "value": "> 220", "unit": "µmol/kg"}, {"measurement": "ED50", "setting": "Rattus norvegicus [16]", "value": 109, "unit": "µmol/kg"}, {"measurement": "LD50", "setting": "[17]", "value": "> 6500", "unit": "µmol/kg"}, {"measurement": "inhibition in vivo at 43 µmol/kg", "setting": "Rattus norvegicus [18]", "value": 0, "unit": "%"}]}
{"smiles": "CCOC(=O)CC(C)N1CCN(c2ccccn2)CC1.Cl.Cl", "note": "(configuration not stated)", "values": [{"measurement": "ID75", "setting": "Cavia porcellus", "value": 4.14, "unit": "µM/kg"}, {"measurement": "LD50", "setting": "[19]", "value": 6850, "unit": "µmol/kg"}, {"measurement": "ED50", "setting": "Rattus norvegicus [14]", "value": "> 857", "unit": "µmol/kg"}]}
{"smiles": "Cl.Cl.O=C(CCN1CCN(c2ccccn2)CC1)Nc1ccccc1[N+](=O)[O-]", "values": [{"measurement": "ID75", "setting": "Cavia porcellus", "value": 0.58, "unit": "µM/kg"}, {"measurement": "LD50", "setting": "[20]", "value": 3700, "unit": "µmol/kg"}, {"measurement": "LD50", "setting": "[21]", "value": 2080, "unit": "µmol/kg"}, {"measurement": "ED50", "setting": "Rattus norvegicus [14]", "value": "> 230", "unit": "µmol/kg"}]}
{"smiles": "CCOC(=O)CCN1CCN(c2ccccn2)CC1.Cl.Cl", "values": [{"measurement": "ID75", "setting": "Cavia porcellus", "value": 7.03, "unit": "µM/kg"}, {"measurement": "LD50", "setting": "[22]", "value": 5080, "unit": "µmol/kg"}, {"measurement": "ED50", "setting": "Rattus norvegicus [23]", "value": 665, "unit": "µmol/kg"}]}
